Converted amounts (≈) assume the structure as drawn. The source made the active and inactive calls. The rule behind the calls is not given here.
Key:
Moraxella catarrhalis [1] = assay: Antimicrobial activity against Moraxella catarrhalis clinical isolates incubated for 48 hrs by microdilution broth method; type: functional
In short: (§1)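 Stocks in DMSO were diluted at least 10-fold into Mueller-Hinton broth, then 2-fold serially diluted in MH from 500 to 15.6 μg/ml. Bacteria were added, with DMSO-only dilution controls, and incubated at 37 °C for 48 h. Growth was scored at 24 and 48 h. MIC was the lowest concentration with no growth. Run in quadruplicate.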

Moraxella catarrhalis [2] = assay: Bactericidal activity against Moraxella catarrhalis clinical isolates incubated for 48 hrs by microdilution broth method and standard plating method; type: functional
In short: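 Broth microdilution in Mueller-Hinton broth, 2-fold series from 500 to 15.6 μg/ml, with DMSO-only controls, 37 °C for 48 h. Wells showing no growth were plated (10 μL) on MH agar. MBC was the lowest concentration giving no growth on plating. Run in quadruplicate.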

[3] = tested on: Mycobacterium tuberculosis; assay: Antimicrobial activity against Mycobacterium tuberculosis H37Rv incubated for 48 hrs by microdilution broth method; type: functional
Staphylococcus aureus = assay: Antimicrobial activity against Staphylococcus aureus ATCC 25923 incubated for 48 hrs by microdilution broth method; type: functional, organism-based; in short: as §1
Escherichia coli [4] = assay: Antimicrobial activity against Escherichia coli ATCC 25922 incubated for 48 hrs by microdilution broth method; type: functional, organism-based; in short: as §1
Enterococcus faecalis = assay: Antimicrobial activity against Enterococcus faecalis ATCC 29212 incubated for 48 hrs by microdilution broth method; type: functional, organism-based; in short: as §1
Pseudomonas aeruginosa = assay: Antimicrobial activity against Pseudomonas aeruginosa ATCC 27853 incubated for 48 hrs by microdilution broth method; type: functional, organism-based; in short: as §1
Escherichia coli [5] = assay: Antimicrobial activity against broad spectrum beta-lactamase producing Escherichia coli MISC 206 incubated for 48 hrs by microdilution broth method; type: functional, organism-based; in short: as §1
Escherichia coli [6] = assay: Antimicrobial activity against broad spectrum beta-lactamase producing Escherichia coli GB 8 incubated for 48 hrs by microdilution broth method; type: functional, organism-based; in short: as §1
Escherichia coli [7] = assay: Antimicrobial activity against extended spectrum beta-lactamase producing Escherichia coli MISC 262 incubated for 48 hrs by microdilution broth method; type: functional, organism-based; in short: as §1
Citrobacter freundii [8] = assay: Antimicrobial activity against extended spectrum beta-lactamase producing Citrobacter freundii Citro 314 incubated for 48 hrs by microdilution broth method; type: functional, organism-based; in short: as §1
Klebsiella pneumoniae [9] = assay: Antimicrobial activity against AmpC producing Klebsiella pneumoniae MISC 304 incubated for 48 hrs by microdilution broth method; type: functional, organism-based; in short: as §1
Klebsiella pneumoniae [10] = assay: Antimicrobial activity against AmpC producing Klebsiella pneumoniae KLEB 249 incubated for 48 hrs by microdilution broth method; type: functional, organism-based; in short: as §1
Citrobacter freundii [11] = assay: Antimicrobial activity against AmpC producing Citrobacter freundii CITRO 21 incubated for 48 hrs by microdilution broth method; type: functional, organism-based; in short: as §1
[12] = tested on: Stenotrophomonas maltophilia; assay: Antimicrobial activity against metallo beta-lactamases producing Stenotrophomonas maltophilia GM24 incubated for 48 hrs by microdilution broth method; type: functional, organism-based; in short: as §1
Acinetobacter baumannii [13] = assay: Antimicrobial activity against extended spectrum beta-lactamase and carbapenemase producing Acinetobacter baumannii L185 incubated for 48 hrs by microdilution broth method; type: functional, organism-based; in short: as §1
Acinetobacter baumannii [14] = assay: Antimicrobial activity against extended spectrum beta-lactamase and carbapenemase producing Acinetobacter baumannii L186 incubated for 48 hrs by microdilution broth method; type: functional, organism-based; in short: as §1
Acinetobacter baumannii [15] = assay: Antimicrobial activity against extended spectrum beta-lactamase and carbapenemase producing Acinetobacter baumannii L187 incubated for 48 hrs by microdilution broth method; type: functional, organism-based; in short: as §1
Klebsiella pneumoniae [16] = assay: Antimicrobial activity against extended spectrum beta-lactamase and carbapenemase producing Klebsiella pneumoniae KPC L133 incubated for 48 hrs by microdilution broth method; type: functional, organism-based; in short: as §1
Klebsiella pneumoniae [17] = assay: Antimicrobial activity against extended spectrum beta-lactamase and carbapenemase producing Klebsiella pneumoniae ESBL L174 incubated for 48 hrs by microdilution broth method; type: functional, organism-based; in short: as §1
Escherichia coli [18] = assay: Antimicrobial activity against extended spectrum beta-lactamase and carbapenemase producing Escherichia coli ESBL L108 incubated for 48 hrs by microdilution broth method; type: functional, organism-based; in short: as §1
Escherichia coli [19] = assay: Antimicrobial activity against extended spectrum beta-lactamase and carbapenemase producing Escherichia coli ESBL L109 incubated for 48 hrs by microdilution broth method; type: functional, organism-based; in short: as §1

Row | SMILES | MIC (Moraxella catarrhalis [1]) | MBC (Moraxella catarrhalis [2]) | MIC [3] | MIC (Staphylococcus aureus) | MIC (Escherichia coli [4]) | MIC (Enterococcus faecalis) | MIC (Pseudomonas aeruginosa) | MIC (Escherichia coli [5]) | MIC (Escherichia coli [6]) | MIC (Escherichia coli [7]) | MIC (Citrobacter freundii [8]) | MIC (Klebsiella pneumoniae [9]) | MIC (Klebsiella pneumoniae [10]) | MIC (Citrobacter freundii [11]) | MIC [12] | MIC (Acinetobacter baumannii [13]) | MIC (Acinetobacter baumannii [14]) | MIC (Acinetobacter baumannii [15]) | MIC (Klebsiella pneumoniae [16]) | MIC (Klebsiella pneumoniae [17]) | other results
1 | O=C1CC(Sc2ccccc2)N1C(=O)NCc1ccccc1 (racemic) | 12.5 µg/mL (≈ 40 µM) | 12.5 µg/mL (≈ 40 µM) | 6.25 µg/mL (≈ 20 µM) | inactive | inactive | inactive | inactive | inactive | inactive | inactive | inactive | inactive | inactive | inactive | inactive | inactive | inactive | inactive | inactive | inactive | MIC (Escherichia coli [18]): inactive; MIC (Escherichia coli [19]): inactive
2 | O=C1CC(Sc2ccccc2F)N1C(=O)NCc1ccccc1 (racemic) | 25 µg/mL (≈ 75.7 µM) | 50 µg/mL (≈ 151 µM) | 3.13 µg/mL (≈ 9.47 µM) | inactive | inactive | inactive | inactive | inactive | inactive | inactive | inactive | inactive | inactive | inactive | inactive | inactive | inactive | inactive | inactive | inactive | MIC (Escherichia coli [18]): inactive; MIC (Escherichia coli [19]): inactive
3 | O=C1CC(Sc2ccc(F)cc2)N1C(=O)NCc1ccccc1 (racemic) | 25 µg/mL (≈ 75.7 µM) | 25 µg/mL (≈ 75.7 µM) | 6.25 µg/mL (≈ 18.9 µM) | inactive | inactive | inactive | inactive | inactive | inactive | inactive | inactive | inactive | inactive | inactive | inactive | inactive | inactive | inactive | inactive | inactive | MIC (Escherichia coli [18]): inactive; MIC (Escherichia coli [19]): inactive
4 | O=C1CC(Sc2ccc(F)c(F)c2)N1C(=O)NCc1ccccc1 (racemic) | 12.5 µg/mL (≈ 35.9 µM) | 25 µg/mL (≈ 71.8 µM) | 6.25 µg/mL (≈ 17.9 µM) | inactive | inactive | inactive | inactive | inactive | inactive | inactive | inactive | inactive | inactive | inactive | inactive | inactive | inactive | inactive | inactive | inactive | MIC (Escherichia coli [18]): inactive; MIC (Escherichia coli [19]): inactive
5 | O=C1CC(Sc2cccc(C(F)(F)F)c2)N1C(=O)NCc1ccccc1 (racemic) | 3.12 µg/mL (≈ 8.22 µM) | 6.25 µg/mL (≈ 16.4 µM) | 25 µg/mL (≈ 65.7 µM) | inactive | inactive | inactive | inactive | inactive | inactive | inactive | inactive | inactive | inactive | inactive | inactive | inactive | inactive | inactive | inactive | inactive | MIC (Escherichia coli [18]): inactive; MIC (Escherichia coli [19]): inactive
6 | O=C1CC(Sc2ccc(C(F)(F)F)cc2)N1C(=O)NCc1ccccc1 (racemic) | 1.62 µg/mL (≈ 4.27 µM) | 12.5 µg/mL (≈ 32.9 µM) | 12.5 µg/mL (≈ 32.9 µM) | inactive | inactive | inactive | inactive | inactive | inactive | inactive | inactive | inactive | inactive | inactive | inactive | inactive | inactive | inactive | inactive | inactive | MIC (Escherichia coli [18]): inactive; MIC (Escherichia coli [19]): inactive
7 | O=C1CC(Sc2cc(C(F)(F)F)cc(C(F)(F)F)c2)N1C(=O)NCc1ccccc1 (racemic) | 6.25 µg/mL (≈ 13.9 µM) | 6.25 µg/mL (≈ 13.9 µM) | 6.25 µg/mL (≈ 13.9 µM) | inactive | inactive | inactive | inactive | inactive | inactive | inactive | inactive | inactive | inactive | inactive | inactive | inactive | inactive | inactive | inactive | inactive | MIC (Escherichia coli [18]): inactive; MIC (Escherichia coli [19]): inactive

From ChEMBL document CHEMBL3392996, “Non-transpeptidase binding arylthioether β-lactams active against Mycobacterium tuberculosis and Moraxella catarrhalis” (2015)
